{"data": "Published values collected from several papers", "target": "Death-associated protein kinase 2 (DAPK2, Homo sapiens, UniProt Q9UIK4)", "note": "Protocols differ between the studies behind these lines."}
{"Compound": "Cc1ccc(C(=O)Nc2ccc(CN3CCN(C)CC3)c(C(F)(F)F)c2)cc1C#Cc1cnc2cccnn12", "assay": "enzyme activity, inhibitor", "setting": "23.5 nM", "measurement": "remaining activity", "result": "100%"}
{"Compound": "CCN(CC)CCNC(=O)c1c(C)[nH]c(/C=C2\\C(=O)Nc3ccc(F)cc32)c1C", "assay": "enzyme activity, inhibitor", "setting": "0.3 µM", "measurement": "inhibition", "result": "30%"}
{"Compound": "CN1CC(Oc2cnc(C#N)cc2-c2ccn3nc(NC(=O)C4CC4)cc3c2)C1", "assay": "enzyme activity, inhibitor", "setting": "1 µM", "measurement": "inhibition", "result": "0%"}
{"Compound": "COc1cc(-c2cn(C3CCc4c(F)cccc4N(CC(F)(F)F)C3=O)nn2)ccc1-n1cnc(C)c1 (stereo not shown)", "assay": "cell-free assay, competition with immobilised ligand", "setting": "1 µM", "measurement": "remaining binding", "result": "100%"}
{"Compound": "COc1cc(Cl)c(C(=O)N[C@@H](CN[C@H]2CC[C@@H](N)CC2)Cc2ccc(C#N)cc2)cc1-c1ccc(CN[C@H](C)c2ccc(C)cc2)o1", "assay": "enzyme activity, inhibitor", "setting": "1 µM", "measurement": "remaining activity", "result": "123%"}
{"Compound": "Cc1sc(C(=O)NC2COC2)cc1-n1cc(NC(=O)Nc2c(F)cccc2Cl)cn1", "assay": "enzyme activity, inhibitor", "setting": "10 µM", "measurement": "remaining activity", "result": "99.5%"}
{"Compound": "Cc1nc(C2CCN(C(=O)c3ccc(OC(F)(F)F)cc3N)CC2)c2ncc(N3CCN(C)CC3)cc2n1", "assay": "cell-free assay, competition with immobilised ligand", "setting": "1 µM", "measurement": "remaining binding", "result": "100%"}
{"Compound": "CNC(=O)c1cc(Oc2ccc(NC(=O)Nc3ccc(Cl)c(C(F)(F)F)c3)cc2)ccn1", "assay": "enzyme activity, inhibitor", "setting": "0.3 µM", "measurement": "inhibition", "result": "5%"}
{"Compound": "Cc1cnc(NC2CCOCC2)nc1-n1cnc(C(=O)NC(CN)c2cc(F)cc(Cl)c2)c1 (stereo not shown)", "assay": "enzyme activity, inhibitor, radiometric", "setting": "1 µM", "measurement": "remaining activity", "result": "108%"}
{"Compound": "N#CCCc1ccc2c(c1)-c1[nH]c3ccc([N+](=O)[O-])cc3c1CC(=O)N2", "assay": "cell-free assay", "setting": "0.5 µM", "measurement": "remaining signal", "result": "96.5%"}
{"Compound": "CC(C)(O)c1cncc(-c2nc3ccc(F)cc3n2C2CC2)c1", "assay": "cell-free assay, competition with immobilised ligand", "setting": "1 µM", "measurement": "remaining binding", "result": "100%"}
{"Compound": "CCN(CC)c1ccc(C2=NNC(=O)CC2C)cc1[N+](=O)[O-] (stereo not shown)", "assay": "enzyme activity, inhibitor", "setting": "10 µM", "measurement": "remaining activity", "result": "99%"}
{"Compound": "O=C(Nc1ccc(Oc2ccc(F)cc2)cc1)N1CCc2ncccc2[C@H]1c1ccc(F)cc1", "assay": "cell-free assay, competition with immobilised ligand", "setting": "1 µM", "measurement": "remaining binding", "result": "100%"}
{"Compound": "Cc1ccc(Nc2nccc(N(C)c3ccc4c(C)n(C)nc4c3)n2)cc1S(N)(=O)=O", "assay": "enzyme activity, inhibitor", "setting": "0.3 µM", "measurement": "inhibition", "result": "1%"}
{"Compound": "Cc1cc(NC(=O)c2cccc3cc(-c4cccc5[nH]nc(N)c45)ccc23)ccc1F", "assay": "enzyme activity, inhibitor", "setting": "0.1 µM", "measurement": "activity vs control", "result": "96%"}
{"Compound": "CC(C)(C)c1nc2c(s1)c1nc(N)ncc1c1ccc(NS(=O)(=O)c3c(F)cccc3F)c(F)c12", "assay": "enzyme activity, inhibitor, radiometric", "setting": "1 µM", "measurement": "remaining activity", "result": "81%"}
